From publication PMC7499187 (CPT: Pharmacometrics & Systems Pharmacology, 2020)
Values joined by “and” are separate entries in the source; they are usually repeats but may differ in a detail not shown here. Identical values can stand only once. Like-named read-outs stand apart in the source and are kept apart here. One block for each molecule: values may come before it.

How the values were obtained:
[1] = format: in vivo, human; settings: geometric mean (%CV)
Outline: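 Semimechanistic nonlinear mixed-effect population PK model with gut and hepatic CYP3A metabolism and a well-stirred liver model. Individual post hoc parameters simulated single oral doses (200 mg; cycle 1 day 1 starting 150 or 200 mg). Parent AUC0−∞ = Dose×F/CL. […] Cmax was taken from predicted profiles. Results are geometric mean (%CV).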

[2] = cited from earlier work
[3] = Semimechanistic population PK model; format: in vivo, human; settings: for Absorption lag time / CLint to form M2 in liver / CLint to form M20 in liver / Central volume / Fraction of Fa absorbed via transit compartment / Fraction of dose entering gut compartment, Fa / MTT / Maximum rate of absorption, ka,max / Peripheral volume / Rate constant for formation of M2 from gut / Rate constant for formation of M20 from gut / Zero-order absorption duration / Diarrhea effect on Fa / Km / CLint of M2 in liver / CLint of M20 in liver: final population model; for Km: Km for saturable absorption
[4] = Simulated Day 1 and steady-state exposures in MONARCH 2; format: in vivo, human; settings: MONARCH 2 and MONARCH 3, simulated exposures
Outline: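 Breast cancer patients on endocrine therapy were grouped as East Asian (Japanese, Korean, Taiwanese) or non-East Asian. Each patient's post hoc parameters came from a mechanistic NONMEM model, with dosage averaged over the study. Simulations covered cycle 1 day 1 after the starting dose (150 or 200 mg) and steady state after 56 days of 12-hourly dosing. Read-outs were geometric mean (%CV) Cmax, Cmin and dosing-interval AUC for parent, M2, M20 and total actives.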

[5] = cited from earlier work; remark: listed apart in the source
[6] = Noncompartmental analysis of absolute bioavailability study JPBS; format: in vivo, human
[7] = Healthy subjects, 200 mg single oral dose, N = 65
[8] = JPBL (patients), 150 mg single oral dose, N = 326
[9] = JPBL (patients), 200 mg single oral dose, N = 142
[10] = JPBN (patients), 200 mg single oral dose, N = 132
[11] = Patients, 200 mg single oral dose, N = 421
[12] = coadministration with clarithromycin (CYP3A inhibitor)
[13] = coadministration with rifampicin (CYP3A inducer)
[14] = NCA (200 mg), JPBS healthy subjects N = 8, geometric mean (%CV)

- Hepatic clearance [1, 7]: 23.8 (30.3) L/h
- Hepatic clearance [1, 8]: 25.1 (21) L/h
- Hepatic clearance [1, 9]: 26 (25.7) L/h
- Hepatic clearance [1, 10]: 24.3 (24.9) L/h
- Hepatic clearance [1, 11]: 21.8 (39.8) L/h
- effect of body weight on abemaciclib exposure ([3]; adults): no clinically significant effect
- difference in absorption parameters between the fasted state, a standard meal, and a high-fat meal ([3]; crossover food effect study): no significant difference
- Absorption lag time ([3]; Bootstrap median (95% CI)): 1.76 (1.69–1.80) h
- CLint to form M2 in liver ([3]; Bootstrap median (95% CI)): 235 (199–284) L/h
- CLint to form M20 in liver ([3]; Bootstrap median (95% CI)): 700 (627–775) L/h
- Central volume ([3]; Bootstrap median (95% CI)): 604 (563–635) L
- Fraction of Fa absorbed via transit compartment ([3]; Bootstrap median (95% CI)): 0.479 (0.453–0.507)
- Fraction of dose entering gut compartment, Fa ([3]; Bootstrap median (95% CI)): 0.882 (0.874–0.890)
- MTT ([3]; Bootstrap median (95% CI)): 1.52 (1.43–1.62) h
- Maximum rate of absorption, ka,max ([3]; Bootstrap median (95% CI)): 97.6 (85.0–111) µmol/h
- Peripheral volume ([3]; Bootstrap median (95% CI)): 152 (132–184) L
- Rate constant for formation of M2 from gut ([3]; Bootstrap median (95% CI)): 0.401 (0.366–0.432) /h
- Rate constant for formation of M20 from gut ([3]; Bootstrap median (95% CI)): 0.306 (0.276–0.339) /h
- Zero-order absorption duration ([3]; Bootstrap median (95% CI)): 3.04 (2.52–3.84) h
- Diarrhea effect on Fa ([3]; Bootstrap median (95% CI), logit parameter): −0.0079 (−1.29, 2.65 × 10^−7)
- Absorption lag time ([3]; Estimate (%SEE)): 1.74 h and 1.74 (0.538) h
- CLint to form M2 in liver ([3]; Estimate (%SEE)): 280 (0.436) L/h
- CLint to form M20 in liver ([3]; Estimate (%SEE)): 705 (0.421) L/h
- Central volume ([3]; Estimate (%SEE)): 588 (2.81) L
- Fraction of Fa absorbed via transit compartment ([3]; Estimate (%SEE)): 0.458 (0.336)
- Fraction of dose entering gut compartment, Fa ([3]; Estimate (%SEE)): 0.868 (0.0583)
- MTT ([3]; Estimate (%SEE)): 1.44 h and 1.44 (3.68) h
- Maximum rate of absorption, ka,max ([3]; Estimate (%SEE)): 91.1 µmol/h and 91.1 (3.96) µmol/h
- Peripheral volume ([3]; Estimate (%SEE)): 159 (0.421) L
- Rate constant for formation of M2 from gut ([3]; Estimate (%SEE)): 0.361 (0.479) /h
- Rate constant for formation of M20 from gut ([3]; Estimate (%SEE)): 0.284 (0.468) /h
- Zero-order absorption duration ([3]; Estimate (%SEE)): 3.18 h and 3.18 (10.3) h
- Diarrhea effect on Fa ([3]; Estimate (%SEE), on the logit parameter for Fa): −0.417 (7.99)
- clearance ([3]; human, plasma, oral): 380 mL/min
- Km ([3]; human, plasma, oral, Bootstrap median (95% CI)): 51.8 µM
- Km ([3]; human, plasma, oral, Estimate (%SEE)): 52.7 µM
- intrinsic ka (absorption rate constant) ([3]; in the absence of drug, metabolism-susceptible pathway): 1.73 h⁻¹
- absorbed amount absorbed via the zero-order route ([3]; in vivo): 54.2%
- dose either not absorbed or lost as other metabolites ([3]; in vivo): 13.2%
- total administered dose absorbed either as abemaciclib, M2, or M20 ([3]; in vivo): 86.8%
- typical total CLint of unbound abemaciclib that resulted in formation of M2 and M20 ([3]; in vivo): 985 L/h
- amount that results in half maximal absorption rate ([3]; saturable absorption from final transit compartment): 27 mg
- typical ka,max ([3]; saturable absorption from final transit compartment to liver): 46.2 mg/h
- effect of East Asian ethnicity on abemaciclib PK [4]: no effect
- Hepatic clearance [6, 14]: 24.0 (27) L/h
- AUC(0-inf) ([6]; human, plasma, oral, 200 mg): 3730 ng·h/mL
- Cmax ([6]; human, plasma, oral, 200 mg): 114 ng/mL
- bioavailability ([6]; human, plasma, oral, 200 mg): 44.8%
Compound: CCN1CCN(Cc2ccc(Nc3ncc(F)c(-c4cc(F)c5nc(C)n(C(C)C)c5c4)n3)nc2)CC1 [Abemaciclib]
- increase of abemaciclib AUC [2, 12]: 237%
- increase of abemaciclib Cmax [2, 12]: 30%
- reduction of abemaciclib area under the curve (AUC) [2, 13]: 95%
- reduction of abemaciclib maximum plasma concentration (Cmax) [2, 13]: 92%
- parent drug renally excreted [5]: 3%
- mean terminal elimination half-life ([5]; in patients): approximately 24 hours
- median time to maximum plasma concentration ([5]; phase I cancer patient population): approximately 8 hours

- AUC0−∞ [1, 7]: 1690 (39.9) ng·h/mL
- Apparent hepatic clearance [1, 7]: 22.9 (28.4) L/h
- Cmax [1, 7]: 28.8 (36.1) ng/mL
- Half-life [1, 7]: 21.2 (25.8) h
- AUC0−∞ [1, 8]: 1640 (70.2) ng·h/mL
- Apparent hepatic clearance [1, 8]: 18.3 (49.9) L/h
- Cmax [1, 8]: 33.6 (70.4) ng/mL
- Half-life [1, 8]: 17.2 (65.1) h
- AUC0−∞ [1, 9]: 1820 (72) ng·h/mL
- Apparent hepatic clearance [1, 9]: 20.9 (48.1) L/h
- Cmax [1, 9]: 40.2 (73.9) ng/mL
- Half-life [1, 9]: 16 (73.6) h
- AUC0−∞ [1, 10]: 1620 (55.0) ng·h/mL
- Apparent hepatic clearance [1, 10]: 23.9 (35.3) L/h
- Cmax [1, 10]: 26.9 (54.7) ng/mL
- Half-life [1, 10]: 21.3 (73.5) h
- AUC0−∞ [1, 11]: 1790 (71.6) ng·h/mL
- Apparent hepatic clearance [1, 11]: 21.5 (54.3) L/h
- Cmax [1, 11]: 30.3 (75.7) ng/mL
- Half-life [1, 11]: 19.3 (65.4) h
- CLint of M2 in liver ([3]; Bootstrap median (95% CI)): 241 (218–271) L/h
- CLint of M2 in liver ([3]; Estimate (%SEE)): 254 (2.06) L/h
- AUC0−∞ [6, 14]: 1450 (19) ng·h/mL
- Cmax [6, 14]: 31.7 (22) ng/mL
- Half-life [6, 14]: 72.6 (23) h
Compound: Cc1nc2c(F)cc(-c3nc(Nc4ccc(CN5CCNCC5)cn4)ncc3F)cc2n1C(C)C [M2]

- AUC0−∞ [1, 7]: 3450 (34.4) ng·h/mL
- Apparent hepatic clearance [1, 7]: 23.9 (23.7) L/h
- Cmax [1, 7]: 49.1 (32.5) ng/mL
- Half-life [1, 7]: 20.3 (21.3) h
- AUC0−∞ [1, 8]: 2870 (69.6) ng·h/mL
- Apparent hepatic clearance [1, 8]: 22.5 (44.3) L/h
- Cmax [1, 8]: 59.3 (78.7) ng/mL
- Half-life [1, 8]: 14 (62.5) h
- AUC0−∞ [1, 9]: 3020 (72.8) ng·h/mL
- Apparent hepatic clearance [1, 9]: 25.8 (43.3) L/h
- Cmax [1, 9]: 66.1 (82.8) ng/mL
- Half-life [1, 9]: 13 (70.1) h
- AUC0−∞ [1, 10]: 2750 (55.0) ng·h/mL
- Apparent hepatic clearance [1, 10]: 26.2 (33.5) L/h
- Cmax [1, 10]: 39.4 (56.0) ng/mL
- Half-life [1, 10]: 19.4 (72.7) h
- AUC0−∞ [1, 11]: 3240 (74.7) ng·h/mL
- Apparent hepatic clearance [1, 11]: 23.7 (52.1) L/h
- Cmax [1, 11]: 48.8 (83.0) ng/mL
- Half-life [1, 11]: 17.5 (62.5) h
- CLint of M20 in liver ([3]; Bootstrap median (95% CI)): 454 (417–489) L/h
- CLint of M20 in liver ([3]; Estimate (%SEE)): 431 (2.00) L/h
- AUC0−∞ [6, 14]: 3260 (26) ng·h/mL
- Cmax [6, 14]: 55.7 (26) ng/mL
- Half-life [6, 14]: 35.3 (16) h
Compound: CCN1CCN(Cc2ccc(Nc3ncc(F)c(-c4cc(F)c5nc(CO)n(C(C)C)c5c4)n3)nc2)CC1 [M20]
